High-throughput results (PubChem)
In the library only some 0.38% were active in any assay of this set; here they are far more common.
STK33 inh – inhibitors of purified STK33 kinase, primary screen, biochemical, ADP-Glo luminescence, homogeneous, cell-free; MBP phosphorylation; inhibition, % at 10 µM; hit rate 0.073% among 320,000; AID 2661, 2010;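 active means inhibition at or above 25%, using the most active replicate where run in duplicate; inactive means inhibition below 25%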
GSK3 alpha inh – blockers of GSK3A enzyme activity – biochemical, luminescence, cell-free homogeneous, HTS, primary screen; Glycogen synthase kinase-3 alpha (Homo sapiens), P49840; GSK-3 alpha kinase, ADP-Glo luminescence, 60 min; hit rate 0.1% among 320,000; inhibition, % at 10 µM;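 active means more than half of replicates show inhibition above 20%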;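 further: GST-tagged GSK-3 alpha with peptide substrate and 25 µM ATP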
Target sequence (P49840 whole entry, looked up): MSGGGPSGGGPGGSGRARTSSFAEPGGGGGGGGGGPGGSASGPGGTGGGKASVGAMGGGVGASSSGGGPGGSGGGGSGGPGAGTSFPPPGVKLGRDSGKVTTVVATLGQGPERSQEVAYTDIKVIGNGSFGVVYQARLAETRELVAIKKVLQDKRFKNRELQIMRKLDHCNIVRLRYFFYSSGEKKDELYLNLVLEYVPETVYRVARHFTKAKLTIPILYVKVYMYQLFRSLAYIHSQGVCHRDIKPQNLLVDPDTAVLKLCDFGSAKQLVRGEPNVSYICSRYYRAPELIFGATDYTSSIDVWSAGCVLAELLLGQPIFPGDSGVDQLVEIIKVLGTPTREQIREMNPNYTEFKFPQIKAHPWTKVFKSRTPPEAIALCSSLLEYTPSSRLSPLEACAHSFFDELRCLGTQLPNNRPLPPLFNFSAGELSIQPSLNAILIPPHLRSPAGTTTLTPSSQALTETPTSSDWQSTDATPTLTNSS
GSK3beta inhib – human GSK3beta kinase inhibitors, primary screen, biochemical, cell-free homogeneous, HTS. activity score (negative = inhibition), % at 10 µM. hit rate 0.038% among 300,000. Glycogen synthase kinase-3 beta (Homo sapiens), P49841. GST-GSK3beta kinase, ADP-Glo luminescence, 60 min; active compounds read low. AID 2097, 2009;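 active means more than half of replicate wells score below -50%, meaning over 50% inhibition versus plate controls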
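Test system: GST-fused GSK3beta enzyme, cell-free | Quantity: 1.6 ng GST-GSK3beta enzyme per well | Reagent: 25 µM ATP with peptide substrate | Schedule: 60 min enzyme reaction, room temperature | Signal: Luminescent ADP-Glo measurement of ADP formed | Read-out basis: Score relative to plate controls | Control set: DMSO and 20 µM GW8510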
procasp7 counter – procaspase-7 activators, primary screen, counter-screen for procaspase-3 activator project, biochemical, absorbance, HTS, human | recombinant procaspase-7, Ac-DEVD-pNA absorbance 405 nm; D23A/D198A/D206A triple mutant, cannot self-cleave; scale: DMSO 0, 5 µM enzyme 100 | AID 463210, 2010 | hit rate 0.093% among 330,000 | activation, % at 8.5 µM | Caspase-7 (Homo sapiens), P55210;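 active means percent activation above the screen-wide mean plus 3 SD, cut at about 25% in these data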
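Assay system: Uncleavable procaspase-7 mutant enzyme / Input: 2 µM procaspase-7 mutant as dispensed / Dosing: single nominal 8.5 µM compound dose, 0.8% DMSO final / Timing: 1 h enzyme–compound preincubation and 2 h substrate reaction, both 25 °C / Detection: p-Nitroaniline absorbance at 405 nm, read at 0 and 120 min / Replication: singlicate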
procasp3 activ – activators of human procaspase-3 D3A mutant, primary screen, biochemical, absorbance, PC-3 D3A mutant, single concentration | Caspase-3 (Homo sapiens), P42574 | recombinant procaspase-3 D3A, Ac-DEVD-pNA absorbance 405 nm | activation, % at 8.5 µM | hit rate 0.11% among 330,000;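 active means activation above the mean of all tested compounds plus 3 SD, cut at about 21% in these data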
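Assay system – Procaspase-3 D3A mutant · Benchmarks – DMSO low control, extra-enzyme high control · Technique – 405 nm absorbance of p-nitroaniline, reads at 0 and 120 min · Doses – 8.5 µM nominal · Measure – % activation between DMSO and enzyme-spiked controls · Also added – Ac-DEVD-pNA chromogenic peptide substrate · Schedule – 1 h compound preincubation, 2 h substrate hydrolysis at 25 °C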
A1 inh – caspase 3/7 activation in MEF A1-2A-BIM cells, primary screen, A1 inhibitor project, cell-based, luminescence, HTS; AID 2462, 2010; caspase activation, % (concentration not given with the values); hit rate 0.066% among 330,000; Caspase-Glo 3/7 luminescence, 3 h; percent of clofoctol response, vehicle zero;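 active means over half of replicate activation scores above 10%, or exactly half above 10 with the replicate mean above 10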
PC3 D3A act – procaspase-3 activators, counter-screen for dual procaspase-3/7 activator project, biochemical, absorbance, PC-3 D3A mutant, human; shares compounds with procasp7 counter; recombinant PC-3 D3A, Ac-DEVD-pNA absorbance 405 nm; aspartates 9, 28, 175 changed to alanine; 100% = enzyme control; activation, % at 8.5 µM; 290 tested, under 10 active; AID 493114, 2011;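 active means mean percent activation across triplicates above a set limit taken from the earlier primary procaspase-3 screen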
PC7 dual conf – activation of procaspase-7 enzyme – biochemical, absorbance, human, dual procaspase-3/-7 activator project, confirmation; recombinant procaspase-7, Ac-DEVD-pNA absorbance 405 nm; D23A/D198A/D206A mutant that cannot self-cleave; AID 493115, 2011; 290 tested, under 10 active; shares compounds with procasp7 counter; activation, % at 8.5 µM;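 active means mean activation above a set limit carried over from the earlier primary screen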
A number is an active result; 0 = inactive; - = no result shown.

SMILES | STK33 inh | GSK3 alpha inh | GSK3beta inhib | procasp7 counter | procasp3 activ | A1 inh | PC3 D3A act | PC7 dual conf
Cc1[nH]nc2c1C(c1c[nH]c3ccccc13)C(C#N)=C(N)O2 (centres undefined) | 0 | 0 | 0 | 29 | 0 | 0 | 0 | 0
CCN(CC)c1ccc(-c2c(C#N)c(N)nc(OC)c2C#N)cc1 | 0 | 0 | 0 | 27 | 60 | 0 | 0 | 0
Cc1ccc(Cl)cc1C1=CC(=O)C[C@H](c2ccc(F)cc2)C1 | 0 | 0 | - | 27 | 0 | 0 | 0 | 0
COc1cc(C(=O)NNC(=O)CNC(=O)C2CCCCC2)ccc1OC(C)C | 0 | 0 | - | 0 | 0 | 0 | - | -
CCOc1ccc(C2Nc3ccc4ccccc4c3-c3c2c(=O)oc2ccccc32)cc1 (centres undefined) | 0 | 0 | 0 | 0 | 0 | 0 | - | -
Fc1ccc(C2CC(c3ccco3)=NN2c2ccccc2)cc1 (centres undefined) | 0 | 0 | 0 | 36 | 32 | 0 | 0 | 0
Cc1ccc(C(=O)N/N=C/C2=Cc3ccccc3OC2C)cc1 (centres undefined) | 0 | 0 | 0 | 34 | 0 | 0 | 0 | 0
CCCc1nnc(SCC(=O)Nc2ccccc2Cl)n1CC1CCCO1 (centres undefined) | 0 | 0 | 0 | 0 | 0 | 0 | - | -
Cc1ccc(-n2c(C)c([N+](=O)[O-])c3ccc(O)c(CN(C)C)c32)cc1 | 0 | 0 | 0 | 0 | 0 | 0 | - | -
Cn1c2ccccc2c(=O)c2cc(C#Cc3ccsc3)ccc21 | 0 | 0 | 0 | 40 | 39 | 0 | 0 | 0
COc1cc(OC)c(OC)cc1/C=C1/Cc2ccccc2C1=O | 0 | 0 | 0 | 28 | 0 | 0 | 0 | 0
Cc1ccc(NC(=O)CN(C)C(=O)c2cccc(S(=O)(=O)NCc3ccccc3)c2)cc1 | 0 | 0 | 0 | 0 | 0 | 0 | - | -
C[C@H](CO)N1C[C@H](C)[C@@H](CN(C)S(=O)(=O)c2ccc(F)cc2)Oc2c(NC(=O)Cc3ccccc3)cccc2C1=O | 0 | 0 | - | 0 | 0 | 0 | - | -
Nc1nc(NCCOCCO)nc(N2CCCCCC2)c1[N+](=O)[O-] | 0 | 0 | 0 | - | - | 0 | - | -
COc1cc2c(cc1OC)C1(C)N(CC2)C(C(C)=O)=NN1c1ccc(Cl)cc1 (centres undefined) | 0 | 0 | 0 | 37 | 28 | 0 | 0 | 0
CN(c1cccc(NC(=O)CN(c2cccc(F)c2)S(C)(=O)=O)c1)S(C)(=O)=O | 0 | 0 | 0 | 0 | 0 | 0 | - | -
[O-]/[N+](=C/c1ccccc1)c1ccccc1 | 0 | 0 | - | 0 | 0 | 0 | - | -
COc1ccccc1NC(=O)Nc1cccc(NC(C)=O)c1 | 0 | 0 | 0 | 74 | 0 | 0 | 0 | 0
c1ccc2c(-c3c[nH]c4ccccc34)c3ccccc3nc2c1 | 0 | 0 | 0 | 33 | 0 | 0 | 0 | 0
Cn1c2ccccc2c(=O)c2cc(C#CC3(O)CCCCC3)ccc21 | 0 | 0 | 0 | 180 | 41 | 0 | 0 | 0
Cn1c2ccccc2c(=O)c2ccc(C#Cc3ccccn3)cc21 | 0 | 0 | 0 | 27 | 0 | 0 | 0 | 0
CCC1=C2CC[C@H]3C(=O)NC(=O)[C@H]3[C@H]2[C@@]2(Cc3ccccc3)C(=NCC(=O)OC)OC(=O)N2C1=O | 0 | 0 | - | 0 | 0 | 0 | - | -
